Laboratory results reported in ChEMBL document CHEMBL1154674, “Synthesis and evaluation of three 18F-labeled aminophenylbenzothiazoles as amyloid imaging agents” (J Med Chem, 2009).

Legend:
Lung [1] = assay: Drug level in NMRI mouse lung assessed as standard uptake value at 3.7 MBq/mL, iv after 2 mins by gamma counting; type: ADME, organism-based; conditions: in vivo
Summary of the method: (§1)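 Male NMRI mice (30-40 g) were anaesthetised with isoflurane. Each received 0.1 mL of HPLC-purified tracer, diluted in 0.9% NaCl to 3.7 MBq/mL (ethanol ≤10%), via a tail vein. Mice were decapitated at 2 or 60 min. Organs were dissected, weighed and γ-counted with background correction. SUV = (organ cpm/organ weight)/(total recovered counts/body weight). Blood mass was taken as 7% of body mass.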

Blood [2] = assay: Biodistribution in NMRI mouse blood assessed per gram of tissue at 3.7 MBq/mL, iv after 2 mins by gamma counting; type: ADME, organism-based; conditions: in vivo
Summary of the method: (§2)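 Male NMRI mice (30-40 g) under isoflurane (1.5-2.5% in oxygen) got 0.1 mL of HPLC-purified tracer diluted with 0.9% NaCl to 3.7 MBq/mL (ethanol ≤10%) via tail vein. Mice were decapitated at 2 or 60 min p.i., and organs, blood and urine were weighed and γ-counted. Values are background-corrected %ID or %ID/g, with blood mass taken as 7% of body mass.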

[3] = Drug level in normal rhesus monkey white matter assessed as standard uptake value at 96.3 MBq, iv after 22.5 mins by microPET; type: ADME, organism-based, Macaca mulatta; conditions: in vivo, 0.375 h
Blood [4] = assay: Biodistribution in NMRI mouse blood at 3.7 MBq/mL, iv after 60 mins by gamma counting; type: ADME, organism-based; conditions: in vivo, 1 h; summary of the method: as §2
Kidney [5] = assay: Drug level in NMRI mouse kidney assessed as standard uptake value at 3.7 MBq/mL, iv after 60 mins by gamma counting; type: ADME, organism-based; conditions: in vivo, 1 h; summary of the method: as §1
Heart = assay: Biodistribution in NMRI mouse heart at 3.7 MBq/mL, iv after 2 mins by gamma counting; type: ADME, organism-based; conditions: in vivo; summary of the method: as §2
Blood [6] = assay: Drug level in NMRI mouse blood assessed as standard uptake value at 3.7 MBq/mL, iv after 60 mins by gamma counting; type: ADME, organism-based; conditions: in vivo, 1 h; summary of the method: as §1
[7] = Drug level in NMRI mouse spleen/pancreas assessed as standard uptake value at 3.7 MBq/mL, iv after 60 mins by gamma counting; type: ADME, organism-based; conditions: in vivo, 1 h; summary of the method: as §1
[8] = Drug level in normal rhesus monkey thalamus assessed as standard uptake value at 96.3 MBq, iv after 65 mins by microPET; type: ADME, organism-based, Macaca mulatta; conditions: in vivo
Lung [9] = assay: Drug level in NMRI mouse lung assessed as standard uptake value at 3.7 MBq/mL, iv after 60 mins by gamma counting; type: ADME, organism-based; conditions: in vivo, 1 h; summary of the method: as §1
[10] = Drug level in normal rhesus monkey parietal cortex assessed as standard uptake value at 96.3 MBq, iv after 10 mins by microPET; type: ADME, organism-based, Macaca mulatta; conditions: in vivo
[11] = Drug level in normal rhesus monkey frontal cortex assessed as standard uptake value at 96.3 MBq, iv after 175 mins by microPET; type: ADME, organism-based, Macaca mulatta; conditions: in vivo
[12] = Drug level in normal rhesus monkey pons assessed as standard uptake value at 96.3 MBq, iv after 8 mins by microPET; type: ADME, organism-based, Macaca mulatta; conditions: in vivo
Kidney [13] = assay: Biodistribution in NMRI mouse kidney at 3.7 MBq/mL, iv after 60 mins by gamma counting; type: ADME, organism-based; conditions: in vivo, 1 h; summary of the method: as §2
[14] = Drug level in normal rhesus monkey pons assessed as standard uptake value at 96.3 MBq, iv after 17.5 mins by microPET; type: ADME, organism-based, Macaca mulatta; conditions: in vivo
[15] = Biodistribution in NMRI mouse spleen/pancreas assessed per gram of tissue at 3.7 MBq/mL, iv after 2 mins by gamma counting; type: ADME, organism-based; conditions: in vivo; summary of the method: as §2
[16] = Drug level in normal rhesus monkey white matter assessed as standard uptake value at 96.3 MBq, iv after 165 mins by microPET; type: ADME, organism-based, Macaca mulatta; conditions: in vivo, 2.75 h
[17] = Drug level in normal rhesus monkey frontal cortex assessed as standard uptake value at 96.3 MBq, iv after 145 mins by microPET; type: ADME, organism-based, Macaca mulatta; conditions: in vivo
Lung [18] = assay: Biodistribution in NMRI mouse lung assessed per gram of tissue at 3.7 MBq/mL, iv after 60 mins by gamma counting; type: ADME, organism-based; conditions: in vivo, 1 h; summary of the method: as §2
[19] = Drug level in normal rhesus monkey thalamus assessed as standard uptake value at 96.3 MBq, iv after 10 mins by microPET; type: ADME, organism-based, Macaca mulatta; conditions: in vivo
[20] = Drug level in normal rhesus monkey frontal cortex assessed as standard uptake value at 81.2 MBq, iv after 65 mins by microPET; type: ADME, organism-based, Macaca mulatta; conditions: in vivo
[21] = Drug level in normal rhesus monkey pons assessed as standard uptake value at 81.2 MBq, iv after 6 mins by microPET; type: ADME, organism-based, Macaca mulatta; conditions: in vivo, 0.1 h
[22] = Drug level in normal rhesus monkey cerebellum assessed as standard uptake value at 81.2 MBq, iv after 0.5 mins by microPET; type: ADME, organism-based, Macaca mulatta; conditions: in vivo
Summary of the method: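 One normal rhesus monkey, each tracer given iv via the vena saphena (81.2, 96.3 or 109.4 MBq), with 1 day between tracer injections. Dynamic brain μPET over 180 min used frames of 5 × 60 s, 5 × 120 s, 9 × 300 s and 12 × 600 s. Images were reconstructed by filtered back projection with a RAMP filter. Regional time-activity curves were expressed as SUV.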

[23] = Drug level in normal rhesus monkey white matter assessed as standard uptake value at 81.2 MBq, iv after 175 mins by microPET; type: ADME, organism-based, Macaca mulatta; conditions: in vivo
[24] = Drug level in normal rhesus monkey pons assessed as standard uptake value at 152.9 MBq, iv after 14 mins by microPET; type: ADME, organism-based, Macaca mulatta; conditions: in vivo
[25] = Drug level in normal rhesus monkey thalamus assessed as standard uptake value at 109.4 MBq, iv after 123 mins by microPET; type: ADME, organism-based, Macaca mulatta; conditions: in vivo, 2.05 h
[26] = Drug level in normal rhesus monkey cerebellum assessed as standard uptake value at 109.4 MBq, iv after 47.5 mins by microPET; type: ADME, organism-based, Macaca mulatta; conditions: in vivo
Summary of the method: (§3)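 One normal rhesus monkey received each tracer via the vena saphena, with 1 day between injections. Dynamic μPET ran 180 min for 18F tracers (5×60 s, 5×120 s, 9×300 s, 12×600 s) and 90 min for the 11C tracer (5×60 s, 5×120 s, 9×300 s, 3×600 s). Filtered back-projection reconstruction (RAMP filter) was used. Time-activity curves were drawn to give regional SUV.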

[27] = Drug level in normal rhesus monkey thalamus assessed as standard uptake value at 109.4 MBq, iv after 69 mins by microPET; type: ADME, organism-based, Macaca mulatta; conditions: in vivo, 1.15 h
[28] = Drug level in normal rhesus monkey parietal cortex assessed as standard uptake value at 109.4 MBq, iv after 0.625 mins by microPET; type: ADME, organism-based, Macaca mulatta; conditions: in vivo, 38 s
[29] = Drug level in normal rhesus monkey white matter assessed as standard uptake value at 109.4 MBq, iv after 3.5 mins by microPET; type: ADME, organism-based, Macaca mulatta; conditions: in vivo
[30] = Drug level in normal rhesus monkey frontal cortex assessed as standard uptake value at 109.4 MBq, iv after 117 mins by microPET; type: ADME, organism-based, Macaca mulatta; conditions: in vivo, 1.95 h
[31] = Drug level in normal rhesus monkey cerebellum assessed as standard uptake value at 109.4 MBq, iv after 32.5 mins by microPET; type: ADME, organism-based, Macaca mulatta; conditions: in vivo; summary of the method: as §3
[32] = Drug level in normal rhesus monkey cerebellum assessed as standard uptake value at 109.4 MBq, iv after 27.5 mins by microPET; type: ADME, organism-based, Macaca mulatta; conditions: in vivo
Summary of the method: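 Single normal rhesus monkey; each tracer given iv via the vena saphena, with 1 day between tracer injections. Dynamic μPET ran 180 min (5×60 s, 5×120 s, 9×300 s, 12×600 s). Images were reconstructed by filtered back projection with a RAMP filter. Regional time-activity curves were expressed as SUV.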

SMILES | SUV (Lung [1]) | Drug uptake (Blood [2]) [%] | Drug uptake (Blood [4]) [%] | SUV (Kidney [5]) | Drug uptake (Heart) [%] | SUV (Blood [6]) | SUV [7] | SUV (Lung [9]) | Drug uptake (Kidney [13]) [%] | Drug uptake [15] [%] | Drug uptake (Lung [18]) [%] | other results
CN(C)c1ccc2nc(-c3ccc([18F])cc3)sc2c1 | 2.9 | 1.1 | 2.4 | 2.4 | 1.2 | 0.3 | 0.4 | 0.7 | 4.8 | 5.5 | 1.9 | SUV [3]: 1.3; SUV [8]: 2.21; SUV [10]: 2.26; SUV [11]: 1.49; SUV [12]: 1.44; SUV [14]: 1.51; SUV [16]: 1.55; SUV [17]: 1.44; SUV [19]: 2.12
CNc1ccc2nc(-c3ccc([18F])cc3)sc2c1 | 2.5 | 0.7 | 2.2 | 1.6 | 0.8 | 0.3 | 0.3 | 0.5 | 3.2 | 5.9 | 1.4 | SUV [20]: 5.125; SUV [21]: 4.164; SUV [22]: 0.735; SUV [23]: 4.226
[11CH3]Nc1ccc(-c2nc3ccc(O)cc3s2)cc1 [PITTSBURGH COMPOUND B] | 1.3 | 3.1 | 2.7 | 3.3 | 0.6 | 0.4 | 0.2 | 0.4 | 4.8 | 4.7 | 1.3 | SUV [24]: 2.04
Nc1ccc2nc(-c3ccc([18F])cc3)sc2c1 | 2.8 | 2.4 | 1.3 | 0.6 | 0.7 | 0.2 | 0.3 | 0.4 | 1 | 6.8 | 1.2 | SUV [25]: 4.63; SUV [26]: 3.54; SUV [27]: 5.32; SUV [28]: 1.52; SUV [29]: 2.22; SUV [30]: 4.28; SUV [31]: 4.03; SUV [32]: 4.16
